In test [1] the test system is Mus musculus. The experiment in a line: Activity of inclined screen in mouse, after 5 hour of peroral administration in mouse. In kind it is functional. The settings on record: po. The procedure, abridged:
(§1)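 Male mice dosed orally (arabic gum suspension, 10 mL/kg, fasted overnight) 1 or 5 h before testing. Placed for 1 h on a wire screen bent at 60° to the horizontal. Ataxic or miorelaxed mice slide off. ED50 is the dose at which 50% of mice fall, by probit analysis. Ten animals per dose, with vehicle controls.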

The test system of test [2] is Mus musculus. The experiment in a line: Inhibitory activity against tremorine-induced salivation, after 5 hour of peroral administration in mouse. The note with it: po.
Test [3] has as its system Mus musculus. The experiment in a line: Anticonvulsant activity against electroshock-induced convulsions, after 5 hours of peroral administration in mouse. It counts as functional. The note with it: po. In short, it runs like this: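 Compounds were dosed as bases suspended in arabic gum at 10 mL/kg orally, after an overnight fast, with vehicle controls. Protection meant no bilateral forepaw clonic seizures or head twitches (tryptamine), or no tonic hind-limb extension (the other two). ED50 is the dose protecting 50%, by probit analysis.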

Test [4] deals with Mus musculus. The experiment in a line: Inhibitory activity against tremorine-induced salivation, after 1 hour of peroral administration in mouse. In kind it is functional. The note with it: po. The procedure, abridged: (§2)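 Male mice fasted overnight, dosed orally with arabic gum suspension (10 mL/kg) 1 or 5 h before test, vehicle controls included. Tremorine 20 mg/kg ip given 1 h after compounds; central (tremor) and peripheral (salivation) parasympathetic signs recorded. ED50 = dose protecting 50% of animals, by probit analysis.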

Test [5] relates to Mus musculus. The experiment in a line: Lethal dose in mice by administered the compound intraperitoneally. It counts as functional. The settings on record: ip. The procedure, abridged: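 Acute toxicity tested in mice by the intraperitoneal route. LD50 is the dose killing 50% of treated mice, computed by Finney probit analysis; values are approximate.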
In test [6] the test system is Mus musculus. The experiment in a line: Effect on skeletal muscle tone, after 1 hour of peroral administration in mouse. It counts as functional. The note with it: Muscle tissue, po. In short, it runs like this: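 Male mice suspended by forepaws from a 1.8-mm wire stretched 15 cm above a plane. Trained normal mice touch the wire with a hind paw within 2 s (traction) and hang at least 1 min (suspension). Oral dosing 1 or 5 h before. ED50 is the dose making 50% of mice fall without traction and suspension.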

Test [7] deals with Mus musculus. As to the kind of experiment: Effect on skeletal muscle tone, after 5 hour of peroral administration in mouse. It counts as functional. The settings on record: Muscle tissue, po. The procedure, abridged:
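Male mice were placed for 1 h on a 60° inclined wire screen just after dosing and 4 h later. In a second test, trained mice hung by the forepaws from a horizontal 1.8 mm wire 15 cm up; normal mice touch it with a hind paw within 2 s and stay ≥1 min. ED50 is the dose making 50% fall. Dosing was oral in gum arabic suspension at 10 mL/kg after an overnight fast.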

For test [8], the species on record is Rattus norvegicus. As to the kind of experiment: Binding affinity against rat striatal membranes using [3H]spiroperidol as the radioligand after 15 min of incubation at 37 °C.
The subject of test [9] is Mus musculus. As to the kind of experiment: Anticonvulsant activity against electroshock-induced convulsions, after 1 hour of peroral administration in mouse. It counts as functional. The note with it: po. The procedure, abridged:
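Male mice given oral drug in arabic gum suspension (10 mL/kg) after overnight fast, then challenged by maximal electroshock. Protection means absence of tonic hind-limb extension. ED50 is the dose protecting 50% of mice, by probit analysis.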

Test [10] deals with Mus musculus. The experiment in a line: Activity of inclined screen in mouse, after 1 hour of peroral administration in mouse. In kind it is functional. The settings on record: po. In short, it runs like this:
as §1

The test system of test [11] is Mus musculus. As to the kind of experiment: Inhibition against apomorphine-induced climbing, after 1 hour of peroral administration in mouse. In kind it is functional. The note with it: po. The procedure, abridged: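 Mice were dosed orally (gum arabic suspension, 10 mL/kg, fasted), then given apomorphine 1 mg/kg sc and placed in cylindrical cages with vertical metal bars. Climbing was scored 0 for four paws on the floor, 1 for forefeet on the wall, 2 for four paws on the wall. ED50 is the dose halving the control score.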

Test [12] concerns Rattus norvegicus. As to the kind of experiment: Activity to evoke catalepsy in rats, by administering perorally. It counts as functional. The note with it: po. The procedure, abridged: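 Rats fasted overnight and given oral doses in arabic gum suspension (10 mL/kg), 1 h before screening or 1 and 5 h before profile testing. Forelegs placed on a horizontal bar 7 cm high, three times at 5-min intervals. Immobility of at least 15 s counts as catalepsy. ED50 is the dose giving catalepsy in 50% of rats, by probit analysis. Parenthetical entries give the maximal dose and percent activity.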

Test [13] relates to Mus musculus. The experiment in a line: Inhibitory activity against tremorine-induced tremors, after 1 hour of peroral administration in mouse at a dose of 60 mg/kg. It counts as functional. The settings on record: route oral. In short, it runs like this: as §2
Test [14] deals with Mus musculus. The experiment in a line: Antagonistic activity against amphetamine-induced Hypermobility in mouse by administering perorally. The note with it: po. It counts as functional. The procedure, abridged:
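Male mice in groups of five, fasted overnight, given oral drug in arabic gum suspension (10 mL/kg) 1 or 5 h ahead. Amphetamine 4 mg/kg ip given 30 min after drug. Ten minutes later locomotion is recorded for 15 min in a photocell actophotometer. ED50 is 50% reduction versus control hypermotility, by probit analysis. Parenthetical entries give the maximal dose and percent activity.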

In test [15] the test system is Mus musculus. As to the kind of experiment: Inhibitory activity against tremorine-induced salivation, after 1 hour of peroral administration in mouse at a dose of 60 mg/kg. It counts as functional. The note with it: route oral. In short, it runs like this: as §2
Test [16] relates to Rattus norvegicus. As to the kind of experiment: Inhibitory activity against norepinephrine-induced lethality, after 5 hour of peroral administration in rat. In kind it is functional. The note with it: po. In short, it runs like this: (§3)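 Rats (80–90 g) dosed orally (arabic gum, 10 mL/kg) 1 or 5 h before norepinephrine 0.5 mg/kg iv, which kills unprotected rats within 30 min. ED50 is the dose protecting 50% of rats from lethality, by probit analysis.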

Test [17] has as its system Mus musculus. As to the kind of experiment: Inhibitory activity against tremorine-induced tremors, after 5 hour of peroral administration in mouse at a dose of 60 mg/kg. In kind it is functional. The settings on record: route oral. In short, it runs like this: as §2
The test system of test [18] is Rattus norvegicus. As to the kind of experiment: Antagonistic activity against apomorphine-induced stereotypy in rats, by administering perorally. The settings on record: po. In kind it is functional. In short, it runs like this:
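Male rats fasted overnight and given oral doses in arabic gum suspension (10 mL/kg) 1 h, or 1 and 5 h, before challenge. Apomorphine 3 mg/kg iv, with stereotypy observed 20 min later. ED50 is the dose inhibiting stereotypy in 50% of rats, per Janssen's method. Parenthetical entries give the maximal dose and percent activity.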

Test [19] has as its system Rattus norvegicus. As to the kind of experiment: Inhibitory activity against norepinephrine-induced lethality, after 1 hour of peroral administration in rat. In kind it is functional. The settings on record: po. The procedure, abridged:
as §3

In test [20] the test system is Mus musculus. The experiment in a line: Inhibition of spontaneous motor activity, after 5 hour of peroral administration in mouse. It counts as functional. The note with it: po. The procedure, abridged: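 Mice fasted overnight, then dosed orally with compound (weighed as base) suspended in arabic gum, 10 mL/kg, with vehicle controls; 1 h pretreatment for screening tests, 1 or 5 h for others. Groups of five; locomotor activity counted 10 min in photocell activity cage, at least two groups per dose. ED50 = dose giving 50% inhibition versus controls, by probit analysis.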

Another test deals with Dopamine receptor. The experiment in a line: Binding affinity against rat striatal membranes using [3H]spiroperidol as the radioligand, after 15 min of incubation in vitro at 37 degree C. On the set-up: species or system Striatum, Membrane. In short, it runs like this: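 Crude rat striatal membranes were stored at –80 °C, then thawed and washed. They were incubated 15 min at 37 °C with drug (10⁻¹⁰ to 10⁻⁴ M), [3H]spiroperidol 0.5 nM, 1 μM pargyline and 0.1% ascorbic acid, then filtered, washed and counted. Nonspecific binding was defined with 1 μM haloperidol. IC50 was read from the displacement curve.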

A further test deals with Canis familiaris. As to the kind of experiment: Antagonistic activity against apomorphine-induced emesis, after 1 hr of peroral administration in dogs. It counts as functional. The note with it: Canis lupus familiaris, po. The procedure, abridged: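 Male and female dogs pretreated orally, then challenged with apomorphine 0.3 mg/kg sc. Complete protection from vomiting for 30 min after apomorphine is the criterion. ED50 is the dose protecting 50% of dogs, per Janssen's method.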

Test [21] deals with Mus musculus. As to the kind of experiment: Inhibition against apomorphine-induced turning, after 5 hour of peroral administration in mouse. It counts as functional. The settings on record: po. The procedure, abridged: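 Mice were lesioned unilaterally with intranigrostriatal 6-hydroxydopamine (20 µg). At 7 days, strong contraversive turners 15 min after apomorphine 2 mg/kg ip were selected. A week later they were dosed orally and rechallenged. Fewer than six full rotations in 2 min counted as protection. ED50 is the dose protecting 50%.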

For five compounds, ED50, IC50 and inhibition in vivo results are on record in ChEMBL document CHEMBL1124344, “5-Piperazinylalkyl-2(3H)-oxazolones with neuroleptic activity” (J Med Chem, 1989).

Molecules are shown by their SMILES.

For the compound `CN(C)CCCN1c2ccccc2Sc2ccc(Cl)cc21` [CHLORPROMAZINE], the ED50 was found to be 7 mg/kg in the test with Mus musculus [1]; 2 mg/kg in the test with Mus musculus [2]; 10 mg/kg in the test with Mus musculus [3]; 2.5 mg/kg in the test with Mus musculus [4]; 2.7 mg/kg in the test with Mus musculus [5]; 2.7 mg/kg in the test on Mus musculus [6]. Besides, the ED50 with Mus musculus [7] is 7.5 mg/kg; with Mus musculus [9], 19.2 mg/kg; with Mus musculus [10], 5.4 mg/kg; in the test with Mus musculus [11], 2 mg/kg. In the test listed under Rattus norvegicus [8], this compound yielded an IC50 of 180 nM.
As for `COc1ccccc1N1CCN(CCCC(=O)c2ccc(F)cc2)CC1` [FLUANISONE], the ED50 in the test with Rattus norvegicus [12] is 18 mg/kg; in the test with Mus musculus [14], 16.4 mg/kg; in the test with Rattus norvegicus [16], 5.6 mg/kg; with Rattus norvegicus [18] it was 63.2 mg/kg; in the test on Mus musculus [10], 49 mg/kg; in the test with Mus musculus [11], 5 mg/kg. The compound also returned a median effective dose (ED50) in the test with Rattus norvegicus [19] of 1.9 mg/kg. In addition, the inhibition in vivo at 60 mg/kg in the test with Mus musculus [13], with Mus musculus [15] and in the test on Mus musculus [17] was 0% each time.
Regarding `O=C(CCCN1CCC(O)(c2ccc(Cl)cc2)CC1)c1ccc(F)cc1` [HALOPERIDOL], the ED50 with Mus musculus [1] worked out at 6.5 mg/kg; in the test with Mus musculus [2], 21.6 mg/kg; with Mus musculus [3], 0.38 mg/kg; in the test with Mus musculus [4], 4 mg/kg; in the test with Mus musculus [5], 0.23 mg/kg; in the test on Mus musculus [20], 0.35 mg/kg. For the same compound, the ED50 in the test on Mus musculus [6] was determined as 17.1 mg/kg; in the test with Mus musculus [9], 1.9 mg/kg; with Mus musculus [10] it was 6.8 mg/kg; in the test on Mus musculus [11], 0.12 mg/kg. The compound further returned an IC50 in the test filed under Rattus norvegicus [8] of 10 nM.
Regarding `O=c1[nH]c(-c2ccc(F)cc2)c(CCN2CCN(c3cc(Cl)cc(Cl)c3)CC2)o1` [LODIPERONE], the inhibition in vivo at 60 mg/kg with Mus musculus [13], in the test on Mus musculus [15] and in the test on Mus musculus [17] was 0% each time. In addition, the ED50 in the test on Mus musculus [14] was 1.5 mg/kg; in the test with Canis familiaris it was 4 mg/kg; with Mus musculus [20], 2.5 mg/kg; in the test with Mus musculus [11], 0.37 mg/kg; in the test with Mus musculus [21] it was 1 mg/kg. The same compound came in with an IC50 at Dopamine receptor of 68 nM.
Take `COc1ccccc1N1CCN(CCc2oc(=O)[nH]c2-c2ccc(F)cc2)CC1` [ZOLOPERONE]: the ED50 in the test on Rattus norvegicus [12] was found to be 55.6 mg/kg; in the test on Mus musculus [14] it was 4 mg/kg; in the test on Canis familiaris it was 0.7 mg/kg; in the test on Mus musculus [20] it was 20.3 mg/kg; with Rattus norvegicus [16] it was 8.2 mg/kg; in the test with Rattus norvegicus [18] it was 10.4 mg/kg. Further, the ED50 with Mus musculus [7] was found to be 75 mg/kg; with Mus musculus [10], 91 mg/kg; in the test with Mus musculus [11], 0.42 mg/kg; in the test on Rattus norvegicus [19], 3.2 mg/kg; in the test on Mus musculus [21], 20 mg/kg. Also, the IC50 at Dopamine receptor turned out to be 250 nM.
